Results published in ChEMBL document CHEMBL1158715, “Eremophilane-type sesquiterpene derivatives from Senecio aegyptius var. discoideus” (J Nat Prod, 2005).
Activity calls are given as the source filed them. The rule behind the calls is not given here.

What was measured:
Type in all cases: functional, organism-based
Serratia sp. [1] = experiment: Antimicrobial activity against Serratia El-U 9213 at 400 ug/ml
In short: (§1)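 Filter paper disk diffusion on nutrient agar seeded with the test bacterium. Disks were soaked in the test solution for 30 s, then placed on the agar surface. Plates were incubated at 30 °C for 2 days. Five replicates were run per compound at each concentration. Ampicillin at 200 and 400 μg/mL served as the reference.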

Bacillus cereus [2] = experiment: Antimicrobial activity against Bacillus cereus El-U 8180 at 400 ug/ml; in short: as §1
Bacillus cereus [3] = experiment: Antimicrobial activity against Bacillus cereus El-U 8180 at 200 ug/ml; in short: as §1
Serratia sp. [4] = experiment: Antimicrobial activity against Serratia El-U 9213 at 200 ug/ml; in short: as §1

Row | Structure (SMILES) | Activity (Serratia sp. [1]) | Activity (Bacillus cereus [2]) | Activity (Bacillus cereus [3]) | Activity (Serratia sp. [4])
1 | CO[C@@]12C=C3[C@H](O)CC[C@H](C)[C@@]3(C)CC1=C(C)C(=O)O2 | Active | Active | Active | Active
2 | CC1=C2C[C@@]3(C)C(=C[C@@]2(O)OC1=O)[C@H](O)CC[C@@H]3C | Active | Active | Active | Active
3 | CO[C@@]12C[C@@H]3C(=O)CC[C@H](C)[C@@]3(C)CC1=C(C)C(=O)N2 | inactive | Active | Active | inactive
4 | CO[C@@]12C[C@@]34O[C@@H]3CC[C@H](C)[C@@]4(C)CC1=C(C)C(=O)O2 | inactive | Active | Active | inactive
5 | CC1=C2C[C@]3(C)[C@@H](C)CC[C@H]4O[C@]43C[C@@]2(O)OC1=O | Active | Active | Active | Active
6 | CC1=C2C[C@@]3(C)C(=C[C@H]2OC1=O)[C@H](O)CC[C@@H]3C | inactive | Active | Active | inactive
